According to ChEMBL document CHEMBL5303300, “EUbOPEN Chemogenomics Library - Multiplex” (2023):
Where “and” joins values, the source holds several entries; their conditions need not be identical. Identical values can stand only once.

Test system: Fibroblast
Assay: Multiplex assay against human fibroblast
Format: toxicity, cell-based
Details: number of replicates 2
Procedure, shortened: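 Phenotypes for tubulin, mitochondrial mass and membrane permeability are expressed as per cents of healthy-nucleus cells. Cells were stained live at seeding with Hoechst33342, BioTracker Green Microtubule Cytoskeleton Dye, MitoTracker Red and Annexin V Alexa Fluor 680, then imaged after compound addition on a CQ1 microscope at 37°C and 5% CO2. Machine-learning gating in CellPathfinder separated Hoechst high-intensity objects from normal cells, divided normal cells by nuclear state (healthy, pyknosed, fragmented) and divided pyknosed cells into mitotic or apoptotic.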

[1] = 12 h, 1 µM, compound concentration 1 uM
[2] = 12 h, 10 µM, compound concentration 10 uM
[3] = 24 h, 1 µM, compound concentration 1 uM
[4] = 24 h, 10 µM, compound concentration 10 uM
[5] = 48 h, 1 µM, compound concentration 1 uM
[6] = 48 h, 10 µM, compound concentration 10 uM

Compound: C=CC(=O)Nc1ccc2[nH]c(=O)n(C3CCN(Cc4ccc(-c5ccc6c(c5)NC(=O)CO6)cc4)CC3)c2c1 [RL2578]
- Population Apoptotic (%) [1]: 34% and 40%
- Population Fragmented Nuclei (%) [1]: 12% and 8%
- Population Healthy Nuclei (%) [1]: 72% and 66%
- Population Hoechst High Intensity Objects (%) [1]: 0%
- Population Membrane Permeable-Phenotype (%) [1]: 4%
- Population Mitochondria Different-Phenotype (%) [1]: 3%
- Population Mitotic Cells (%) [1]: 65% and 60%
- Population Normal (%) [1]: 100%
- Population Pyknosed Nuclei (%) [1]: 15% and 25%
- Population Tubulin-Different-Phenotype (%) [1]: 13% and 15%
- Total Cell Count [1]: 173 and 180
- Population Apoptotic (%) [2]: 46% and 29%
- Population Fragmented Nuclei (%) [2]: 26% and 23%
- Population Healthy Nuclei (%) [2]: 65% and 67%
- Population Hoechst High Intensity Objects (%) [2]: 0%
- Population Membrane Permeable-Phenotype (%) [2]: 5% and 4%
- Population Mitochondria Different-Phenotype (%) [2]: 0% and 4%
- Population Mitotic Cells (%) [2]: 53% and 70%
- Population Normal (%) [2]: 99% and 100%
- Population Pyknosed Nuclei (%) [2]: 8%
- Population Tubulin-Different-Phenotype (%) [2]: 45% and 35%
- Total Cell Count [2]: 324 and 315
- Population Apoptotic (%) [3]: 48% and 55%
- Population Fragmented Nuclei (%) [3]: 6% and 14%
- Population Healthy Nuclei (%) [3]: 73% and 65%
- Population Hoechst High Intensity Objects (%) [3]: 0%
- Population Membrane Permeable-Phenotype (%) [3]: 3%
- Population Mitochondria Different-Phenotype (%) [3]: 4% and 0%
- Population Mitotic Cells (%) [3]: 51% and 44%
- Population Normal (%) [3]: 100%
- Population Pyknosed Nuclei (%) [3]: 19% and 20%
- Population Tubulin-Different-Phenotype (%) [3]: 18% and 19%
- Total Cell Count [3]: 169 and 214
- Population Apoptotic (%) [4]: 63% and 50%
- Population Fragmented Nuclei (%) [4]: 29% and 26%
- Population Healthy Nuclei (%) [4]: 65% and 69%
- Population Hoechst High Intensity Objects (%) [4]: 0%
- Population Membrane Permeable-Phenotype (%) [4]: 2%
- Population Mitochondria Different-Phenotype (%) [4]: 5% and 4%
- Population Mitotic Cells (%) [4]: 36% and 50%
- Population Normal (%) [4]: 99%
- Population Pyknosed Nuclei (%) [4]: 5% and 3%
- Population Tubulin-Different-Phenotype (%) [4]: 36% and 24%
- Total Cell Count [4]: 377 and 407
- Population Apoptotic (%) [5]: 86% and 67%
- Population Fragmented Nuclei (%) [5]: 14% and 17%
- Population Healthy Nuclei (%) [5]: 71% and 65%
- Population Hoechst High Intensity Objects (%) [5]: 0%
- Population Membrane Permeable-Phenotype (%) [5]: 5% and 6%
- Population Mitochondria Different-Phenotype (%) [5]: 0%
- Population Mitotic Cells (%) [5]: 13% and 32%
- Population Normal (%) [5]: 100% and 99%
- Population Pyknosed Nuclei (%) [5]: 14% and 17%
- Population Tubulin-Different-Phenotype (%) [5]: 14% and 8%
- Total Cell Count [5]: 160 and 217
- Population Apoptotic (%) [6]: 78% and 76%
- Population Fragmented Nuclei (%) [6]: 29%
- Population Healthy Nuclei (%) [6]: 66% and 67%
- Population Hoechst High Intensity Objects (%) [6]: 0%
- Population Membrane Permeable-Phenotype (%) [6]: 0% and 2%
- Population Mitochondria Different-Phenotype (%) [6]: 2% and 1%
- Population Mitotic Cells (%) [6]: 21% and 23%
- Population Normal (%) [6]: 100% and 99%
- Population Pyknosed Nuclei (%) [6]: 4% and 2%
- Population Tubulin-Different-Phenotype (%) [6]: 18% and 13%
- Total Cell Count [6]: 424 and 452
